Source: ChEMBL document CHEMBL4513216, “Probing the Open Global Health Chemical Diversity Library for Multistage-Active Starting Points for Next-Generation Antimalarials” (ACS Infect Dis, 2020)

Assay: Toxicity liver stage against HepG2, at 10uM
Format: cell-based
Parameters: test concentration 10 uM, cell line HepG2-A16-CD81EGFP
Settings: human, HepG2-A16-CD81EGFP cells; read-out: INHIBITION
How it was run: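 Uninfected HepG2-A16-CD81EGFP cells, 3 × 10^3 per well, 1536-well, plated on prespotted compound at 10 μM final, parasite-free screening media added to match infected plates; puromycin 10 μM positive, DMSO 0.5% negative; run in parallel with 48 h PbLuc assay at 37 °C, 5% CO2; viability by CellTiter-Glo luminescence, normalized to controls.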

SMILES	cytotoxicity at 10 µM [%]
N#Cc1ccc(CN2C[C@@H](F)[C@@H](OCc3nc4cnccc4[nH]3)C2)cc1	-3.67
CC(C)(O)c1cc(CC2(NCc3ccco3)COC2)no1	-1.7
CCCSc1nc(N)c(NC(=O)c2ccc(OC)c(OC)c2)c(=O)[nH]1	-8.7
O=C1CCSCC(C(=O)N2CCC(O)CC2)N1 (centres undefined)	-4.2
Cn1nc(CNC(=O)CN2C(=O)CCC2=O)cc1C1CC1	2.89
Cn1cccc1C(=O)NC[C@H]1C[C@@H]2CN(C(=O)c3ccno3)C[C@H]2O1	0.903
COc1cccc(N2CC3(CCN(c4ccncn4)C3)CC2=O)c1 (centres undefined)	8.61
O=C(NCC1CC[C@@]2(CNCCOC2)O1)c1cccnc1 (some centres undefined)	2.32
CCS(=O)(=O)N1CCc2ncnc(C)c2CC1	-0.0192
CCOC(=O)C1CN(S(=O)(=O)C2CC2)Cc2ncn(CC)c21 (centres undefined)	6.71
CC(=O)N1CCC(c2nnc3ccc(C(=O)NC(C)C)cn23)C1 (centres undefined)	6.37
CNC(=O)N1CCc2nc(C(=O)Nc3cccnc3)sc2CC1	1.99
Cc1noc([C@@]23CCO[C@@H]2CCN(C(=O)CN(C)C)C3)n1	10.1
CNC(=O)[C@@]12CCCN(c3ncccn3)[C@@H]1CN(c1ncc(F)cn1)C2	-1.43
Cc1ccccc1CSc1ncc(Br)c(C(=O)O)n1	6.99
CSc1nc2cc(C)n(CC(N)=O)c2c(=O)n1CC(C)C	-11.3
CCC(=O)NS(=O)(=O)c1cccnc1Nc1cccc(Cl)c1Cl	0.0207
COc1ncc(NC(=O)Nc2cc(C)ccc2OC)cn1	2.76
CCN(CC)C(=O)CSc1nc2cc(C)nc-2c(O)n1CC	6.58
Cc1cc(C(F)(F)F)nn1CC(C)C(=O)NC(C)C (centres undefined)	10
CCn1nc(C)c2nnn(CC(=O)Nc3c(C)cccc3C)c(=O)c21	5.22
Cc1cc(Nc2ccc(F)cn2)cc(C2CCN(Cc3ncc[nH]3)C2)n1 (centres undefined)	-8.26

SMILES	cytotoxicity at 10 µM [%]
Cc1nn(C)cc1CN1CCN(CC2(c3ccccc3)CC2)CC1	1.25
COCC(=O)N1CCCC1c1cccc(Nc2ncc(C)s2)n1 (centres undefined)	-17
c1cnc(C2CCCN2c2cnccn2)cn1 (centres undefined)	-22.6
Cc1cccc(CN2CCCC2(C(N)=O)c2cnccn2)n1 (centres undefined)	-21.9
CCC(=O)N1CCC(c2cncc(Oc3cccnc3)n2)CC1	-4.69
CC(=O)N1CCC(c2nccnc2-c2ccc(C(=O)O)cc2)CC1	11.1
Cc1c(C(=O)N2CCC(c3nc(C)n4ccsc34)CC2)cnn1C	-4.41
COc1ccc(CN2CCc3nc(C4CCCCN4C)ncc3C2)cc1 (centres undefined)	-1.08
O=C1CC(C(=O)Nc2nnc(-c3ccccn3)[nH]2)c2ccccc2N1 (centres undefined)	7.92
Cc1ccc(CC(=O)NC2CCN(c3cccc(Cl)c3)C2)cn1 (centres undefined)	2.49
O=C(CN1CCCS1(=O)=O)Nc1ccc(OC(F)F)cc1	1.34
Cc1nc(CN2CCCCC2Cn2cccn2)nc2ccccc12 (centres undefined)	-41.5
CCCN(CC1COc2ccccc2O1)C(=O)C1=NN(C)C(=O)CC1 (centres undefined)	-41
CC(C)N1CCC(NC(=O)NCCC(=O)NCc2ccccc2)C1 (centres undefined)	-0.986
CCc1nc(CN(C)CC(=O)N(C)C2CC2)cs1	-3.54
O=C(NCCNc1ncccn1)N1CCc2ccccc2C1	-5.65
CN(C(=O)Cn1nc(-c2ccc(F)cc2)oc1=O)c1ccccc1	-0.267
CC(=O)N1CCCN(C(=O)Cc2ccc3c(c2)OCO3)CC1	-15.1
Cc1csc(C2CCCCN2C(=O)CCCn2cncn2)n1 (centres undefined)	-8.23
Cn1cc(C(=O)Nc2cccc(F)c2)ccc1=O	-9.66
Cc1ccc(C(C)NC(=O)N2CCNC(=O)CC2)cc1F (centres undefined)	18.9
OC(COCc1ccccc1)CSc1nnc2ccccn12 (centres undefined)	2.95

SMILES	cytotoxicity at 10 µM [%]
CC(C)N(C)CCNC(=O)N(C)CC1CCOCC1	-17.2
Cc1cnccc1CCNC(=O)Nc1cnc(N(C)C)nc1	7.75
Cc1cc(=O)n2nc(Oc3ccc(F)c(F)c3)sc2n1	-15.8
CC(c1ncc(-c2ccccc2)o1)N1CCN(C(=O)C(C)(C)C)CC1 (centres undefined)	17.4
CSCCC(NC(=O)c1ccc2ccccc2n1)C(=O)O (centres undefined)	-3.09
CS(=O)(=O)CCCNC1(c2ccc(Br)cc2)CCC1	-0.0862
O=C(CCc1ccsc1)N(Cc1ccccn1)C1CC1	-4.87
Cn1cnc2c1CCN(CC(O)c1ccc3c(c1)OCCO3)C2 (centres undefined)	-13.7
CCS(=O)(=O)CC(=O)NC(c1ccc(F)cc1)C1CCCC1 (centres undefined)	4.57
Cc1cc(CNC(=O)N2CCN(c3nc(C)c(C)s3)CC2)no1	-1.01
Cn1cc(CN2CCCC3(CCN(C(=O)c4ccoc4)C3)C2)cn1 (centres undefined)	-71.9
c1ccc(-c2nnn3c2COC(CNCC2CC2)C3)cc1 (centres undefined)	-77.8
O=C(c1ccncn1)N1CCC[C@]2(C[C@@H](OCC3CC3)CO2)C1	-78.9
CS(=O)(=O)CC(=O)N1C[C@@H]2CN(Cc3ccoc3)CCO[C@@H]2C1	-69.2
CO[C@H]1CO[C@@]2(CCCN(S(=O)(=O)c3ccccc3)C2)C1	-81.9
Cc1cc(CN2CCC3(CC2)C(=O)NCCN3CC2CC2)oc1C	-67.5
COCCO[C@H]1CCN(C(=O)c2ccc[nH]2)[C@H]1Cc1ccncc1	-5.46
Fc1ccc2[nH]c(C3CCCN3Cc3c[nH]cn3)nc2c1 (centres undefined)	0.786
Cc1cc(NCCCC(F)(F)F)n2nc(C)cc2n1	0.894
COc1cccc(-c2n[nH]cc2C(=O)NC(C)CC(=O)O)c1 (centres undefined)	-8.91
COc1cccc(OC2CN(C(=O)C3CCCN(C(=O)N(C)C)C3)C2)c1 (centres undefined)	0.754
CN(C)C(=O)N1CC[C@]2(O)CCN(C(=O)c3ccc(C#N)nc3)C[C@@H]2C1	-51

SMILES	cytotoxicity at 10 µM [%]
CN1CCCN(C(=O)c2csc(-c3ccc(C(F)(F)F)cc3)n2)CC1	-5.81
CCC(CO)N(C/C(C)=C/c1ccco1)Cc1ccsc1 (centres undefined)	1.12
CC(C)Cn1cncc1CNC(=O)c1cccc(CC2CCNCC2)c1	-4.47
CCN1CCN(CCCNc2ncccn2)CC1	3.41
CCCN(Cc1cccnc1)C(=O)C1CCCN(C)C1 (centres undefined)	9.77
CC(C)(C)NS(=O)(=O)c1ccc(NC(=O)C2CC2)cc1	-6.73
CCOCCn1c(=O)n(CCC(C)C)c2ncc(C(=O)O)cc21	2.62
Nc1ncccc1CN1C[C@@H](C(=O)O)[C@H](c2cccc(F)c2)C1	-11.1
CN1CC2(CCN(CCCOCc3ccccc3)CC2)OC1=O	3.12
Cn1ccnc1CN1CCCC(Cc2ccccn2)C1 (centres undefined)	2.75
C=C(C)CN1CCN(Cc2nccn2C)C(C)C1 (centres undefined)	-14.6
Cn1cc(-c2nc(CN3CCN(c4nccs4)CC3)cs2)cn1	-7.45
CCOc1ncccc1C(=O)N1CCCC(n2nc(C)nc2C)C1 (centres undefined)	-8.47
Cc1ccc(NS(=O)(=O)c2cc3c(c(C(=O)O)c2)OCCO3)c(F)c1	-9.36
CC(C)c1noc(CCCC(=O)N2CCN(Cc3ccncc3)CC2)n1	-6.59
COc1cccc2cc(CNC(=O)N3CCCC(O)C3)oc12 (centres undefined)	-8.8
CC(C)c1nccn1C1CCCN(C(=O)c2cccc3c2OCO3)C1 (centres undefined)	-7.71
COc1cc(CNCc2c(C)nn(C)c2N(C)C)ccn1	-9.48
O=C(c1ccnc(C2CCNCC2)c1)N1CCCOCC1	-3.64
CNC(=O)N1CCC2(CC1)CN(C(C)C)Cc1cc(F)ccc12	-2.82
O=C(c1ccoc1)N1CCCC2(CCC(=O)N2Cc2cccnc2)C1 (centres undefined)	-4.41
CN(C)C(=O)COC1COC2(CCN(c3cccc(F)c3)CC2)C1 (centres undefined)	-66

SMILES	cytotoxicity at 10 µM [%]
O=C(O)[C@]12CCCN(Cc3ccco3)C[C@H]1CN(c1ncccn1)C2	7.34
Cn1cc(N2CC3(CCN(CC4CCC4)CC3)OCC2=O)cn1	-0.269
Cc1ccc(N2C[C@@H]3CN(Cc4csc(C)n4)CCO[C@@H]3C2)nn1	7.64
Cc1nc(COC[C@@]23CCC[C@@H]2CN(Cc2nccs2)C3)cs1	12.9
Cc1cnc(N2CCN3C[C@H](OCc4cccc(C)n4)C[C@H]3C2)nc1	-1.25
CCS(=O)(=O)N1CC[C@H](OC)[C@H]2CN(Cc3ccncc3)C[C@H]21	10.3
CNC(=O)CN1CCCC12CCN(C(=O)c1ccc(F)cc1)CC2	5.03
CCS(=O)(=O)N1Cc2ncn(C)c2C(COCC2CCOCC2)C1 (centres undefined)	-72.6
Cc1nc(COC[C@H]2CC[C@H]3[C@H](CCN3c3ncccn3)O2)cs1	-71.2
CCOCCN1Cc2cnn(C)c2C(COCC)C1 (centres undefined)	-62.6
c1cnc(N2CCO[C@H]3CN(Cc4csnn4)C[C@H]32)nc1	-70.7
CNC(=O)[C@@H]1C[C@H]2CN(Cc3csc(C)n3)C[C@H]2N1C(C)C	7.08
Cc1ccc(CN2CC[C@@H](O)[C@@H]2Cc2ccccc2)o1	1.73
O=C1N(CC2CC2)CCC12CCCN(c1ncc(F)cn1)C2 (centres undefined)	4.79
CN1CC(=O)N(c2ccccc2)CC12CCN(S(C)(=O)=O)C2 (centres undefined)	-75.7
CCN1CC2(CC1=O)CN(Cc1ccc(C)o1)CCN(C(=O)C(C)C)C2 (centres undefined)	2.84
CC(C)CC(=O)N1CC[C@H]2N(C)CC[C@@]2(C(=O)Nc2ccccc2)CC1	-4.71
C[C@@H]1CN(C2CCOCC2)C[C@]12CCN(c1cccnc1)C2=O	5.95
CC(C)N1CCO[C@@H]2CN(S(=O)(=O)c3cccs3)CC[C@@H]2C1	5.9
CCOc1ncnc2c1CCN(C(=O)CN(C)C)CC2	-5.12
O=C(CC1[C@H]2CN(C(=O)CO)C[C@@H]12)Nc1cccnc1 (some centres undefined)	9.19
